Test results taken from PMC4478078 (Biochemistry, 2015).
Substitutions are numbered along the chain they refer to.

Assays:
[1] = biological target: T1, HO2core (human HO2 residues 1–248) (Homo sapiens, UniProt P30519); assay: Fe^3+-heme difference titration with HO2core; assay type: binding; conditions: read-out: Kd (titrations); 2 μM HO2core; 50 mM Tris pH 8.0, 50 mM KCl, 20 °C, anaerobic; quadratic fit
T1 sequence (P30519 1-248): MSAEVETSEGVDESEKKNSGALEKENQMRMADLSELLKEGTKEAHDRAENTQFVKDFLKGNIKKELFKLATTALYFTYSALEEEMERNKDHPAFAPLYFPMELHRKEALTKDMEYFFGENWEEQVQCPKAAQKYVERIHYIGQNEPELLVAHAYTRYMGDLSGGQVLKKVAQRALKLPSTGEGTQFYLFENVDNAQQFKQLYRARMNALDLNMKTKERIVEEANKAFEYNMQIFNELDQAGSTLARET

[2] = biological target: T2, HO2tail(C282A)^R (human HO2 residues 213–288, disulfide-reduced) (Homo sapiens, UniProt P30519, C282A); assay: Fe^3+-heme difference titration with HO2tail; assay type: binding; conditions: read-out: Kd (titrations); 10 μM HO2tail(C282A)^R; 50 mM Tris pH 8.0, 50 mM KCl, 20 °C, anaerobic
T2 sequence (P30519 213-288 C282A): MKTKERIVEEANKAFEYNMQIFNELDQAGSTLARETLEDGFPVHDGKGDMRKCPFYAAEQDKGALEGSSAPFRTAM

[3] = biological target: T3, HO2tail(C265A)^R (human HO2 residues 213–288, disulfide-reduced) (Homo sapiens, UniProt P30519, C265A); assay: Fe^3+-heme difference titration with HO2tail; assay type: binding; conditions: read-out: Kd (titrations); 6 μM HO2tail(C265A)^R; 50 mM Tris pH 8.0, 50 mM KCl, 20 °C, anaerobic
T3 sequence (P30519 213-288 C265A): T2 sequence (P30519 213-288 C282A) with C53A, A70C

[4] = biological target: T4, HO2tail(C282A)^R (Homo sapiens, UniProt P30519, C282A); assay: Fe^3+-heme off rate, apo-H64Y/V68F-myoglobin assay, HO2tail; assay type: binding; conditions: 2 μM heme-bound protein, 20 μM apo-H64Y/V68F-myoglobin, 20 °C
T4 sequence (P30519 213-288 C282A): T2 sequence (P30519 213-288 C282A)
In short: (§1)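 Disulfide-reduced (TCEP) heme-loaded protein, freed of unbound heme, at 2 μM was mixed with 20 μM apo-H64Y/V68F-myoglobin in 50 mM Tris pH 8.0, 50 mM KCl. Apomyoglobin was prepared by methyl ethyl ketone extraction, dialysed against Tris pH 7.4 with 150 mM KCl, and quantified at 280 nm. Spectra were recorded over time at 20 °C, following the absorbance rise at 600 from heme scavenging.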

[5] = system: HO2tail(C265A)^R; assay: as above; assay type: binding, human; conditions: 2 μM heme-bound protein, 20 μM apo-H64Y/V68F-myoglobin, 20 °C
In short: as §1

[6] = system: HO2tail^R; assay: Fe^3+-heme off rate, apo-H64Y/V68F-myoglobin assay, HO2tail^R; assay type: binding, human; conditions: double-exponential, 20 °C
In short: as §1

[7] = system: HO2sol^R (human HO2 residues 1–288, disulfide-reduced); assay: Fe^3+-heme off rate, apo-H64Y/V68F-myoglobin assay, HO2sol^R; assay type: binding; conditions: double-exponential, 20 °C
In short: as §1

[8] = biological target: T5, HO2core (Homo sapiens, UniProt P30519); assay: Fe^3+-heme on rate, anaerobic stopped flow, HO2core; assay type: binding
T5 sequence (P30519 1-248): T1 sequence (P30519 1-248)
In short: (§2)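 Apoprotein at various concentrations was mixed with Fe3+-heme in 50 mM Tris pH 8.0, 50 mM KCl by stopped-flow inside an anaerobic chamber, 1 cm path, 20 °C, 406 nm. Each kobs is the mean of 5–7 traces fit to a single exponential. Eq 1 fit of kobs versus apoprotein concentration gave k2/k1 and kcoord, with k′heme ≈ kcoord/(k2/k1). Kd is the myoglobin-assay off rate divided by k′heme.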

[9] = biological target: T4, HO2tail(C282A)^R; assay: Fe^3+-heme on rate, anaerobic stopped flow, HO2tail; assay type: binding
In short: as §2

[10] = biological target: T6, HO2sol^R (Homo sapiens, UniProt P30519); assay: Fe^3+-heme on rate, anaerobic stopped flow, HO2sol^R; conditions: 406 nm, 20 °C, per observable binding site (two per monomer)
T6 sequence (P30519 1-288): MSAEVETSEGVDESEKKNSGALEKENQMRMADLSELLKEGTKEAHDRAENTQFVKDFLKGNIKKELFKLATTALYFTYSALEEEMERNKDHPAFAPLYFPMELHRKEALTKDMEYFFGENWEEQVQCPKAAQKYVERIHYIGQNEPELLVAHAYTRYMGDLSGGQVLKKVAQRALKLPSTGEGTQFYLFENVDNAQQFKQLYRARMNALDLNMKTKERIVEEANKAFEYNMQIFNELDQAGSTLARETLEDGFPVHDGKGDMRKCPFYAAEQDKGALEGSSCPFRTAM
In short: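 TCEP-reduced apoprotein at various concentrations was mixed with Fe3+-heme in anaerobic 50 mM Tris pH 8.0, 50 mM KCl by stopped-flow within an anaerobic chamber at 20 °C, monitored at 406 nm. Each kobs is an average of 5–7 traces fit to a single exponential. kobs was plotted against the concentration of observable binding sites and fit to eq 1; k′heme ≈ kcoord/(k2/k1).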

[11] = system: HO2tail^R; assay: Pyridine hemochrome assay of bound heme, HO2tail^R; assay type: binding, human; conditions: after 5-fold excess Fe^3+-heme and removal of unbound heme
In short: (§3)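 Protein was reduced with a 25-fold molar excess of TCEP for 1 h anaerobically, desalted into anaerobic 50 mM Tris pH 8.0, 50 mM KCl, then incubated 1 h with excess Fe3+-heme (5-fold molar excess in the general method). The heme stock contained 15% DMSO and 0.1 M NaOH, was filtered and quantified at 385 nm. Unbound heme was removed on a desalting column. Bound heme was measured by pyridine hemochrome (Δε556 28.32 mM−1 cm−1).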

[12] = biological target: T6, HO2sol^R; assay: Pyridine hemochrome assay of bound heme, HO2sol^R; assay type: binding; conditions: after 5-fold excess Fe^3+-heme and removal of unbound heme
In short: as §3

[13] = system: HO2tail(C265A)^R; assay: Pyridine hemochrome assay of bound heme, HO2tail; assay type: binding, human; conditions: after excess Fe^3+-heme and removal of unbound heme
In short: as §3

[14] = biological target: T4, HO2tail(C282A)^R; assay: Pyridine hemochrome assay of bound heme, HO2tail; assay type: binding; conditions: after excess Fe^3+-heme and removal of unbound heme
In short: as §3

[15] = system: HO2tail(C265A/C282A)^R; assay: Heme binding to HO2tail; set-up: species or system human; conditions: data not shown
[16] = system: HO2 tail at Cys265; assay: Calculated dissociation equilibrium constant, HO2 tail at Cys265; assay type: binding, human
[17] = system: HRI (heme-regulated eukaryotic initiation factor 2α kinase); conditions: cited from earlier work
[18] = fit of eq 1 to kobs vs apoprotein concentration
[19] = read-out: Kd (k-heme/k′heme), calculated from off and on rates

Kd [1]: 14 ± 4 nM
Kd [2]: 90 ± 30 nM
Kd [3]: 900 ± 300 nM
k-heme (off rate) [4]: 0.0023 ± 0.0001 s⁻¹
k′heme (apparent second-order rate constant, kcoord/(k2/k1)) ([8]; 406 nm, 20 °C, anaerobic): 6.4 µM⁻¹ s⁻¹
k2/k1 [8, 18]: 14.1 ± 0.3 µM
kcoord [8, 18]: 91 ± 1 s⁻¹
Kd [8, 19]: 0.2 nM
k′heme (apparent second-order rate constant, kcoord/(k2/k1)) ([9]; 406 nm, 20 °C, anaerobic): 7.6 µM⁻¹ s⁻¹
k2/k1 [9, 18]: 14 ± 4 µM
kcoord [9, 18]: 110 ± 10 s⁻¹
Kd [9, 19]: 0.3 nM
k′heme (apparent second-order rate constant, kcoord/(k2/k1)) [10]: 6.9 µM⁻¹ s⁻¹
hemes bound per monomer of protein [12]: 2.1 ± 0.1 hemes per monomer of protein
heme bound per monomer of protein [14]: 0.8 ± 0.2 heme per monomer of protein
Fe^3+-heme binding (in words) [15]: did not bind
difference in binding affinity between the sites (core His45 vs tail Cys265) ([16]; Fe^3+-heme difference titrations): ~ 6 fold
difference in binding affinity between the sites (core His45 vs tail Cys265) ([16]; kinetic experiments): 2–5 fold
Compound: C=CC1=C(C)c2cc3[n-]c(cc4[n-]c(cc5nc(cc1n2)C(C)=C5C=C)c(C)c4CCC(=O)O)c(CCC(=O)O)c3C.[Fe+2] [Fe^3+-heme]
k-heme (off rate) [5]: 0.0055 ± 0.0005 s⁻¹
k-heme (off rate), fast phase ([6]; fast phase, assigned to Cys282): 0.0086 ± 0.003 s⁻¹
k-heme (off rate), slow phase ([6]; slow phase, assigned to Cys265): 0.0023 ± 0.0004 s⁻¹
k-heme (off rate), fast phase ([7]; fast phase, assigned to Cys265): 0.0031 ± 0.0002 s⁻¹
k-heme (off rate), slow phase ([7]; slow phase, assigned to His45 at the core): 0.00054 ± 0.00006 s⁻¹
hemes bound per monomer of protein [11]: 1.4 ± 0.3 hemes per monomer of protein
heme bound per monomer of protein [13]: 0.74 ± 0.03 heme per monomer of protein
off rate [17]: 0.0015 s⁻¹
